IMP-1 inh-1: blocks Pseudomonas aeruginosa IMP-1 metallo-beta-lactamase; purified IMP-1, nitrocefin hydrolysis, epi-absorbance fluorescence; inhibition, % at 5.6 µM; 290,000 compounds, 0.45% hits; AID 1556;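 active = inhibition above the mean plus 3 SD of all compounds in the same screening run, cut at about 4.5% in these data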;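 also: 0% = IMP-1 with DMSO and 100% = DMSO wells lacking enzyme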
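Material – recombinant IMP-1 enzyme, purified · Amount – IMP-1 0.2 nM before substrate addition · Medium – HEPES buffer pH 7.1 with ZnSO4 and Brij 35 · Timing – 25 °C, 15 min preincubation, 25 min reaction · Measured by – plate fluorescence quenching by hydrolysis product, ex 480/em 530 nm · Read-out – percent enzyme inhibition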
MEX-5 binding: C. elegans MEX-5 TCR-2 RNA binding activity; MEX-5/FITC-TCR2 RNA binding, fluorescence polarization; hits give low values; activity score (negative = inhibition of binding), % at 10 µM; 300,000 compounds, 0.38% hits;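 active = inhibition past about -25% in most replicates, and total fluorescence under double the plate's negative control median, limit read from the data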;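 also: 0% = DMSO and -100% = 5 µM competing unlabeled TCR2 RNA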
EBV gp42 block: EBV gp42 inhibition; Q1HVG2; Fluorescence polarization binding assay, mP read-out; inhibition, % (tested at 21.74 µM); 220,000 compounds, 0.42% hits; AID 1085; in the data active = inhibition above about 50%
Target sequence (Q1HVG2 whole entry, looked up): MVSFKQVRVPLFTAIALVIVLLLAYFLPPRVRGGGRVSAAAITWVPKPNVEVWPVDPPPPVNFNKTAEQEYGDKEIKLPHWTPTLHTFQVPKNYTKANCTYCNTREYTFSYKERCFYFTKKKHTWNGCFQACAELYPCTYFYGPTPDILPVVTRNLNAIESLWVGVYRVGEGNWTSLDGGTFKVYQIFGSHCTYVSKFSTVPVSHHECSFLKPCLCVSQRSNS
VIM-2 inhibitor: blocks Pseudomonas aeruginosa VIM-2 metallo-beta-lactamase; purified VIM-2, nitrocefin hydrolysis, epi-absorbance fluorescence; inhibition, % at 5.6 µM; 290,000 compounds, 0.89% hits; AID 1527;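 active = inhibition above the mean of all tested compounds plus 3 SD, cutoff set per screening run, cut at about 7.5% in these data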;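 also: red hydrolysis product quenches plate fluorescence so inhibitors raise well fluorescence; 0% = enzyme with DMSO and 100% = DMSO without enzyme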
GLD-1 RNA inh: GLD-1-TGE RNA interaction inhibition (C. elegans); 320,000 compounds, 0.44% hits; AID 2280; purified GLD-1 + fluorescein TGE RNA, fluorescence polarization; inhibition, % at 5.96 µM;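 active = percent inhibition above a per-plate cutoff, the plate mean of test compounds plus 3 SD, cut at about 30% in these data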;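 also: 0% = DMSO wells with GLD-1 and probe and 100% = wells lacking GLD-1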
Target sequence (Q17339 whole entry, looked up): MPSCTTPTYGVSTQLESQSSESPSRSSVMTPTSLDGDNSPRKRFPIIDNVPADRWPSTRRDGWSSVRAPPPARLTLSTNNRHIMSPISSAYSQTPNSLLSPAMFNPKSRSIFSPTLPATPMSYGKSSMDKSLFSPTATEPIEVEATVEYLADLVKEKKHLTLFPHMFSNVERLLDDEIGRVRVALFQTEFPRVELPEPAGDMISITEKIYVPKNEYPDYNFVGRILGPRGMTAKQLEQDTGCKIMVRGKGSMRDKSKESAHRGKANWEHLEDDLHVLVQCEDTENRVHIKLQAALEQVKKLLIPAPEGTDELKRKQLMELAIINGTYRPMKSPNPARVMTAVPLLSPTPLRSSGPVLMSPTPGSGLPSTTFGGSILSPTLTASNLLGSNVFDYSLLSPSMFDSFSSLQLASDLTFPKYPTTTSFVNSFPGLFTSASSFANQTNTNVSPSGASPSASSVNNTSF
BCLXL inh: blocks human Bcl-xL binding to Bim BH3 peptide; inhibition, % at 10.9 µM; Q07817; GST-Bcl-xL / FITC-Bim BH3 peptide fluorescence polarization; 320,000 compounds, 0.7% hits; AID 2129;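 active = inhibition above the mean of all tested compounds plus 3 SD, cutoff set per campaign, cut at about 30% in these data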;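 also: 0% = DMSO wells and 100% = unlabeled Bim-BH3 peptide competitor; inhibitors lower millipolarization by displacing the labeled peptide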
IMP-1 inh-2: blocks IMP-1 metallo-beta-lactamase in VIM-2 selectivity screen; 1,300 tested, under 10 active; shares compounds with VIM-2 inhibitor; AID 1856; inhibition, % at 5.6 µM; purified IMP-1, nitrocefin hydrolysis, epi-absorbance fluorescence; call rule not given here;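 also: 0% = enzyme with vehicle and 100% = vehicle without enzyme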
VIM-2 FRET ctr: counter-screen for VIM-2 inhibitors: epi-absorbance artifacts via FRET; shares compounds with VIM-2 inhibitor; AID 1857; inhibition, % at 5.6 µM; 1,300 compounds, 23% hits; purified VIM-2, CCF2 FRET substrate hydrolysis;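 active = inhibition above the mean of all tested compounds plus 3 SD, cut at about 19% in these data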;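 also: 0% = VIM-2 plus DMSO and 100% = no enzyme wells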
TEM-1 inh: selectivity counter-screen for VIM-2 inhibitors: E. coli TEM-1 inhibitors; shares compounds with VIM-2 inhibitor; Purified TEM-1, nitrocefin hydrolysis, epi-absorbance fluorescence; inhibition, % at 5.6 µM; 1,300 compounds, 3% hits; AID 1866;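 active = inhibition above that campaign's mean inhibition plus 3 SD, cut at about 0.46% in these data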;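 also: 0% = TEM-1 with DMSO and 100% = TEM-1 with 100 µM potassium clavulanate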
VIM-2 confirm 2: confirmation of P. aeruginosa VIM-2 metallo-beta-lactamase inhibitors; AID 2187; 1,300 compounds, 96% hits; shares compounds with VIM-2 inhibitor; inhibition, % at 5.6 µM; purified VIM-2, nitrocefin hydrolysis, epi-absorbance;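 active = inhibition of the VIM-2 beta-lactamase enzyme above about 11% from the earlier first-round screen, limit read from the data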;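 also: 0% = VIM-2 with DMSO and 100% = buffer wells without enzyme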
Starred values were filed as active, the others as inactive; · = no result given. Sampled rows, rich in hits. Any-hit rate of the full collection: about 2.2%.

SMILES	IMP-1 inh-1	MEX-5 binding	EBV gp42 block	VIM-2 inhibitor	GLD-1 RNA inh	BCLXL inh	IMP-1 inh-2	VIM-2 FRET ctr	TEM-1 inh	VIM-2 confirm 2
N#Cc1nc(-c2ccccc2)oc1NCCCn1ccnc1	-4.9	-4.8	1.1	25.8*	5.5	2.5	-3.2	-11.4	-5.6	45.1*
NC(=O)c1ccc(NC(=O)CNC(=O)c2sc3ccccc3c2Cl)cc1	·	·	·	·	-0.6	-0.2	·	·	·	·
CC1Cc2nc(SCC(=O)NCC3CCCO3)n(C)c(=O)c2S1 (stereo not drawn)	2.2	-0.2	·	-0.1	11.0	7.1	·	·	·	·
S=c1[nH]nc(-c2ccc3ccccc3n2)n1-c1ccccc1	-3.1	1.0	1.2	2.2	3.5	-14.3	·	·	·	·
O=C(O)C(c1ccccc1)N1C(=O)c2cccc3cccc(c23)C1=O (stereo not drawn)	4.4	0.5	·	20.4*	8.4	5.0	2.9	38.5*	-6.8	26.8*
[O-]c1n[n+](-c2ccc(Cl)cc2)cc2ccccc12	-2.1	-1.9	-15.9	19.1*	0.6	4.2	-3.4	-10.7	-0.4	2.2
Cc1cc(Nc2ccccc2Br)n2nc(C)nc2n1	-3.5	0.7	-9.5	7.3	0.5	2.0	·	·	·	·
O=C(O)C1CCN(C(=O)COc2ccc3c(c2)oc(=O)c2ccccc23)CC1	-3.2	1.0	·	-0.4	6.3	-1.1	·	·	·	·
CN1CCN(c2ccc(NC(=O)c3cccc(OCc4ccccc4)c3)cc2)CC1	-1.4	0.3	-17.9	12.3*	-0.2	1.5	-2.7	-0.4	-5.1	28.4*
O=C(C1=C(O)C(=O)N(Cc2cccnc2)C1c1ccccn1)c1cccs1 (stereo not drawn)	-3.7	-0.4	6.7	16.2*	4.3	1.4	-3.4	40.7*	-4.7	32.2*
COc1ccc(C)cc1Nc1cc(C)nc2nc(C)nn12	-4.0	-4.2	-20.5	26.3*	7.2	1.5	-2.1	-0.8	-6.4	39.7*
Cc1cccc(OCC(=O)N(C)c2c(N)n(Cc3ccccc3)c(=O)[nH]c2=O)c1C	·	·	·	·	0.6	-14.9	·	·	·	·
CCCc1cc(=O)oc2cc(C)cc(OCC(=O)Nc3ccc(CN4CCOCC4)cc3)c12	-0.7	-5.6	·	13.7*	-1.2	-0.7	-4.0	-2.0	-7.8	20.3*
Cc1ccc(N(C(=O)CNC(=O)c2ccco2)C(C(=O)NCC2CCCO2)c2ccccc2)c(C)c1 (stereo not drawn)	-3.2	0.8	·	-2.8	-4.3	-1.3	·	·	·	·
CC(C)N(C(=O)COC(=O)c1cccc(N(C)C)c1)c1ccccc1	-1.4	1.9	·	-1.7	-0.8	1.8	·	·	·	·
Cc1ccc(S(=O)(=O)N(C)C[C@H]2Oc3ccc(NC(=O)Nc4c(C)noc4C)cc3CC(=O)N([C@@H](C)CO)C[C@@H]2C)cc1	·	·	·	·	4.1	·	·	·	·	·
CSc1nnc(-c2cc3c(-c4ccccc4)nn(C)c3s2)n1C	-1.8	0.2	-15.8	18.9*	1.2	1.3	-2.8	0.3	-5.3	26.4*
Cc1noc(C)c1COc1ccccc1C(=O)NC(C)c1ccc(Cl)cc1 (stereo not drawn)	·	·	·	·	-0.8	-4.1	·	·	·	·
COc1ccc(S(=O)(=O)N2CCOCC2)cc1C(=O)N(C)CCOc1ccc(Cl)cc1	·	·	·	·	1.8	3.2	·	·	·	·
CNC(=O)COc1coc(CN2CCN(c3ccccc3F)CC2)cc1=O	-2.9	4.6	·	-2.6	7.7	7.6	·	·	·	·
CCN(CC(=O)Nc1cc(Cl)ccc1C)C(=O)c1cc([N+](=O)[O-])ccc1N1CCOCC1	·	-1.0	·	·	-2.8	-8.2	·	·	·	·
Cc1n[nH]c(C)c1N1C(=O)c2cccc3c(Br)ccc(c23)C1=O	0.9	-0.2	-7.8	29.0*	5.9	7.9	-3.2	-3.9	-5.6	33.4*
O=c1[nH]c(SCc2n[nH]c(=S)n2-c2ccccc2)nc2sc3c(c12)CCC3	-2.4	·	-1.0	20.9*	3.9	-0.1	-3.2	45.1*	-9.4	29.2*
C=C1CSc2nc(=O)c3c4c(sc3n21)CCCC4	-1.8	-2.6	-19.7	13.6*	-7.9	4.5	-2.9	-1.1	-7.1	32.7*
CSc1ccccc1NC(=O)COC(=O)c1ccc(-n2nc(C)cc2C)cc1	·	·	·	·	6.2	·	·	·	·	·
SMILES	IMP-1 inh-1	MEX-5 binding	EBV gp42 block	VIM-2 inhibitor	GLD-1 RNA inh	BCLXL inh	IMP-1 inh-2	VIM-2 FRET ctr	TEM-1 inh	VIM-2 confirm 2
Cc1cccc(C)c1NC(=O)C1C2C=CC(C2)C1C(=O)O (stereo not drawn)	-2.1	-2.4	·	-2.8	-3.7	5.8	·	·	·	·
O=C(NNC(=O)c1ccccc1F)c1ccco1	-1.4	-3.7	·	-2.4	3.8	1.2	·	·	·	·
Cc1c(OCC(=O)N2CCC(C(=O)O)CC2)ccc2c1oc(=O)c1ccccc12	-3.8	-0.5	·	7.1	-1.2	-1.4	·	·	·	·
COc1ccc(/C=N/Nc2nc3ccccc3s2)cc1O	0.0	-1.5	-2.1	-0.7	·	·	·	·	·	·
CCCCn1c(N)c(N(CCOC)C(=O)c2oc3ccc(OCC)cc3c2C)c(=O)[nH]c1=O	·	-0.1	·	·	-4.3	0.3	·	·	·	·
O=C1Nc2cc(C(=O)NCCCN3CCOCC3)ccc2S/C1=C/c1cccc(Cl)c1	-2.4	-1.6	·	28.9*	0.2	7.3	-2.3	49.2*	-6.6	33.0*
O=C(COc1ccc2c3c(c(=O)oc2c1)CCC3)NCCN1CCOCC1	-0.9	1.1	·	18.8*	-9.4	2.1	-2.8	-16.4	-5.2	25.0*
c1ccc(-c2nnc(-c3ccccn3)s2)nc1	-0.7	-6.4	-14.7	1.3	3.1	3.5	·	·	·	·
CCC(=O)Nc1ccc(NCc2cccs2)cc1	1.3	0.8	·	0.8	-3.9	1.9	·	·	·	·
Cc1ccc(-c2n[nH]c(=S)n2-c2ccccc2)cc1	-3.1	-2.6	-14.0	13.0*	12.2	-7.8	-3.5	34.6*	-7.9	22.8*
COc1ccc(-c2nnc3c4ccccc4c(C)nn23)cc1S(=O)(=O)N1CCN(CCO)CC1	-5.6	-4.2	-5.8	27.4*	3.8	4.7	-2.6	10.9	-9.1	39.7*
COc1ccc(NS(=O)(=O)c2cccc(C(=O)NNC(=O)c3ccccc3OC)c2)cc1	·	-2.4	·	·	0.1	-1.7	·	·	·	·
CCN1CCN(c2ccc(N=Cc3ccccc3O)cc2)CC1	-10.3	1.8	-5.2	39.6*	6.7	-1.1	-7.8	-4.9	-6.3	28.0*
COC(=O)c1ccccc1Nc1cc(C)nc2nc(C)nn12	-0.6	-0.6	-19.9	13.0*	6.9	2.5	-3.3	2.2	-5.4	29.3*
CCOc1c(C)cnc2c1c(=O)n(Cc1c(F)cccc1Cl)c(=O)n2C	-2.6	-0.9	·	-1.6	-3.0	3.1	·	·	·	·
Cc1c(C)c2c(OCC(=O)N[C@@H](Cc3ccccc3)C(=O)O)cc3c(c2oc1=O)CCC(C)(C)O3	0.0	-3.1	·	40.4*	6.6	6.6	-3.0	68.1*	-6.3	45.8*
CC(C)N(CC(N)=O)c1ccc(S(=O)(=O)N2CCCC2)cn1	·	·	·	·	1.4	-2.5	·	·	·	·
CCOC(=O)c1sc2nc(C)nc(NCc3cccnc3)c2c1C	-3.4	2.2	-17.7	23.9*	0.1	3.7	-2.6	-3.9	-6.4	50.3*

Assay outcomes as filed in PubChem.
